pIC50: −log10 of the molar value.
Experiments:
P388 [1] = assay: Optimal dose in mg/kg administered intraperitoneally on days 1,5 and 9 required to inhibit the growth of P388 leukemia cells was determined (in vivo); format: functional, Mus musculus
How it was run: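 Mice were inoculated ip with 10^6 P388 cells. Drug was given ip as a solution in 0.1 mL 30% v/v EtOH/water on days 1, 5 and 9. The optimal dose (mg/kg per day) is the one giving maximal increase in life span; survivors were scored at 50 days, in groups of six.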

[2] = Lipophilicity (HPLC); format: physicochemical
P388 [3] = assay: (§1) Average increase in life span of treated animals over control groups of tumor-bearing untreated animals when given at optimal dose (in vivo); format: functional, Mus musculus
How it was run: (§2)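 Mice inoculated ip with 10^6 P388 cells (drug ip on days 1, 5, 9) or iv with 10^6 Lewis lung cells (drug ip on days 5, 9, 13). Drug given as a solution in 0.1 mL 30% v/v EtOH/water, in mg/kg per day. Value is the average life-span increase versus untreated tumor-bearing controls at the optimal dose. Significance thresholds: ILS >20% (P388), >40% (LL). Groups of six.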

L1210 [4] = assay: Nanomolar concentration required to reduce the growth of L1210 cells in culture to 50% of control values after 70 h (in vitro); format: functional, cell-based; conditions: Mus musculus, L1210, 70 h
How it was run: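 L1210 cells were grown in culture with drug for 70 h. IC50 is the drug concentration (nM) reducing growth to 50% of control values.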

[5] = test system: Lewis lung carcinoma cell line; assay: Optimal dose required after intraperitoneal administration on days 5,9 and 13 to inhibit the growth of lewis lung carcinoma (LL) cells was determined (in vivo); format: functional, Mus musculus
How it was run: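 Mice were inoculated iv with 10^6 Lewis lung cells. Drug was given ip in 0.1 mL 30% v/v EtOH/water on days 5, 9 and 13. The optimal dose (mg/kg per day) is the one giving maximal increase in life span; survivors were scored at 60 days, in groups of six.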

[6] = test system: Lewis lung carcinoma cell line; assay: (§3) Average increase in life span of treated animals over control groups of tumor-bearing untreated animals when given at optimal dose; NA means no significant activity (in vivo); format: functional, organism-based; conditions: Mus musculus
How it was run: (§4)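 Mice received drug ip as a solution in 0.1 mL 30% v/v EtOH/water at the optimal dose. For P388, 10^6 cells were inoculated ip and drug given on days 1, 5 and 9. For LL, 10^6 cells were inoculated iv and drug given on days 5, 9 and 13. ILS is the mean life-span increase over untreated tumor-bearing controls, significant above 20% (P388) or 40% (LL). Groups were of six. NA means no significant activity up to acutely toxic doses.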

L1210 [7] = assay: Tested for comparative cytotoxicity as ratio of IC50 value, relative to OMe derivative (1.00).; format: functional, Mus musculus
L1210 [8] = assay: Tested for comparative cytotoxicity as ratio of IC50 value, relative to 3-substituted derivative (1.00).; format: functional, Mus musculus
[9] = test system: Lewis lung carcinoma cell line; assay: as §1; format: functional, Mus musculus; how it was run: as §2
P388 [10] = assay: as §3; format: functional, organism-based; conditions: Mus musculus; how it was run: as §4

Row | Compound | OD (P388 [1]) | Rm [2] | ILS max (P388 [3]) | pIC50 (L1210 [4]) | OD [5] | ILS max [6] | Ratio (L1210 [7]) | Ratio (L1210 [8]) | ILS max [9] | ILSmax (P388 [10]) | ILSmax [6]
1 | COc1ccc2nc3cccc(C(=O)NCCN(C)C)c3nc2c1 | 100 mg/kg/day | -0.33 | 39 | 5.98 | 150 mg/kg/day | Not significant | – | – | – | – | –
2 | Cc1ccc2nc3cccc(C(N)=O)c3nc2c1 | – | – | – | – | – | – | 0.9 | 1.5 | – | – | –
3 | COc1cccc2nc3c(C(N)=O)cccc3nc12 | – | – | – | – | – | – | 1 | 6 | – | – | –
4 | NC(=O)c1cccc2nc3cccc(Cl)c3nc12 | – | – | – | – | – | – | 0.2 | 0.07 | – | – | –
5 | COc1ccc2nc3c(C(N)=O)cccc3nc2c1 | – | – | – | – | – | – | 1 | 5 | – | – | –
6 | Cc1cc(C(N)=O)c2nc3ccccc3nc2c1 | – | – | – | – | – | – | 0.5 | 1 | – | – | –
7 | Cc1cc(C(=O)NCCN(C)C)c2nc3ccccc3nc2c1 | 225 mg/kg/day | -0.15 | 91 | 6.39 | 225 mg/kg/day | – | – | – | 158 | – | –
8 | Cc1ccc2nc3cccc(C(=O)NCCN(C)C)c3nc2c1 | 150 mg/kg/day | -0.2 | 60 | 6.20 | 225 mg/kg/day | – | – | – | 81 | – | –
9 | CN(C)CCNC(=O)c1cc(Cl)cc2nc3ccccc3nc12 | 150 mg/kg/day | -0.06 | 106 | 6.80 | 150 mg/kg/day | – | – | – | 63 | – | –
10 | Cc1cccc2nc3cccc(C(=O)NCCN(C)C)c3nc12 | 65 mg/kg/day | -0.23 | 45 | 7.38 | 65 mg/kg/day | – | – | – | 62 | – | –
11 | NC(=O)c1cccc2nc3cc(Cl)ccc3nc12 | – | – | – | – | – | – | 0.3 | 7.1 | – | – | –
12 | COc1ccc(C(N)=O)c2nc3ccccc3nc12 | – | – | – | – | – | – | 1 | 0.6 | – | – | –
13 | COc1cccc2nc3c(C(=O)NCCN(C)C)cccc3nc12 | 150 mg/kg/day | -0.44 | – | 5.30 | – | – | – | – | – | Not significant | –
14 | Cc1cccc2nc3c(C(N)=O)cccc3nc12 | – | – | – | – | – | – | 0.6 | 2 | – | – | –
15 | COc1ccc2nc3cccc(C(N)=O)c3nc2c1 | – | – | – | – | – | – | 1 | 1.4 | – | – | –
16 | CN(C)CCNC(=O)c1cccc2nc3cc(Cl)ccc3nc12 | 65 mg/kg/day | -0.13 | 20 | 5.94 | 65 mg/kg/day | – | – | – | – | – | Not significant
17 | CN(C)CCNC(=O)c1cccc2nc3ccccc3nc12 | 150 mg/kg/day | -0.29 | 88 | 5.85 | 150 mg/kg/day | – | – | – | 57 | – | –
18 | Cc1ccc(C(N)=O)c2nc3ccccc3nc12 | – | – | – | – | – | – | 0.7 | 1 | – | – | –
19 | CN(C)CCNC(=O)c1cccc2nc3ccc4ccccc4c3nc12 | 30 mg/kg/day | -0.05 | 98 | 7.48 | 45 mg/kg/day | – | – | – | 56 | – | –

Row | Compound | OD (P388 [1]) | Rm [2] | ILS max (P388 [3]) | pIC50 (L1210 [4]) | OD [5] | ILS max [6] | Ratio (L1210 [7]) | Ratio (L1210 [8]) | ILS max [9] | ILSmax (P388 [10]) | ILSmax [6]
20 | CN(C)CCNC(=O)c1cccc2nc3ccc(Cl)cc3nc12 | 100 mg/kg/day | -0.2 | 64 | 6.17 | 100 mg/kg/day | – | – | – | 64 | – | –
21 | COc1ccc2nc3ccccc3nc2c1C(=O)NCCN(C)C | 225 mg/kg/day | -0.5 | 33 | 5.79 | 225 mg/kg/day | – | – | – | 43 | – | –
22 | NC(=O)c1cc(Cl)cc2nc3ccccc3nc12 | – | – | – | – | – | – | 0.4 | 1 | – | – | –
23 | CN(C)CCNC(=O)c1cc2ccccc2c2nc3ccccc3nc12 | 65 mg/kg/day | 0.11 | 84 | 6.77 | 65 mg/kg/day | Not significant | – | – | – | – | –
24 | CCN(CC)CCNC(=O)c1cccc2nc3ccccc3nc12 | 225 mg/kg/day | 0.09 | 43 | 5.68 | 150 mg/kg/day | Not significant | – | – | – | – | –
25 | CN(C)CCNC(=O)c1cccc2nc3c(ccc4ccccc43)nc12 | 45 mg/kg/day | -0.32 | 29 | 6.51 | 45 mg/kg/day | Not significant | – | – | – | – | –
26 | Cc1cccc2nc3cccc(C(N)=O)c3nc12 | – | – | – | – | – | – | 0.9 | 0.1 | – | – | –
27 | Cc1ccc2nc3c(C(=O)NCCN(C)C)cccc3nc2c1 | 150 mg/kg/day | -0.18 | 29 | 5.82 | 100 mg/kg/day | Not significant | – | – | – | – | –
28 | CN(C)CCNC(=O)c1cccc2nc3c(Cl)cccc3nc12 | 150 mg/kg/day | -0.18 | 56 | 6.11 | 150 mg/kg/day | – | – | – | 49 | – | –
29 | COc1cc(C(=O)NCCN(C)C)c2nc3ccccc3nc2c1 | 100 mg/kg/day | -0.25 | 22 | 6.08 | 150 mg/kg/day | Not significant | – | – | – | – | –
30 | NC(=O)c1cccc2nc3c(Cl)cccc3nc12 | – | – | – | – | – | – | 0.6 | 5 | – | – | –
31 | CN(C)CCNC(=O)c1cccc2nc3cccc(Cl)c3nc12 | 30 mg/kg/day | -0.37 | 61 | 7.96 | 45 mg/kg/day | – | – | – | 124 | – | –
32 | Cc1cccc2nc3c(C(=O)NCCN(C)C)cccc3nc12 | 150 mg/kg/day | -0.01 | 58 | 6.09 | 150 mg/kg/day | Not significant | – | – | – | – | –
33 | Cc1ccc2nc3c(C(N)=O)cccc3nc2c1 | – | – | – | – | – | – | 0.4 | 3.7 | – | – | –
34 | NC(=O)c1cccc2nc3ccc(Cl)cc3nc12 | – | – | – | – | – | – | 0.6 | 4.2 | – | – | –
35 | COc1cc(C(N)=O)c2nc3ccccc3nc2c1 | – | – | – | – | – | – | 1 | 1 | – | – | –
36 | COc1cccc2nc3cccc(C(=O)NCCN(C)C)c3nc12 | 100 mg/kg/day | -0.42 | 106 | 7.32 | 100 mg/kg/day | – | – | – | 128 | – | –
37 | COc1cccc2nc3cccc(C(N)=O)c3nc12 | – | – | – | – | – | – | 1 | 0.05 | – | – | –

Reference: ChEMBL document CHEMBL1123882, “Potential antitumor agents. 51. Synthesis and antitumor activity of substituted phenazine-1-carboxamides” (J Med Chem, 1987)
